Compound activity as filed in PubChem.
Sampled rows, rich in hits. Any-hit rate of the full collection: about 1.6%.
EBV gp42 block – blocks Epstein-Barr virus glycoprotein 42 binding; Fluorescence polarization binding assay, mP read-out; actives 0.42% (n = 220,000); AID 1085; inhibition, % (tested at 21.74 µM); Q1HVG2
Target sequence (Q1HVG2 whole entry, looked up): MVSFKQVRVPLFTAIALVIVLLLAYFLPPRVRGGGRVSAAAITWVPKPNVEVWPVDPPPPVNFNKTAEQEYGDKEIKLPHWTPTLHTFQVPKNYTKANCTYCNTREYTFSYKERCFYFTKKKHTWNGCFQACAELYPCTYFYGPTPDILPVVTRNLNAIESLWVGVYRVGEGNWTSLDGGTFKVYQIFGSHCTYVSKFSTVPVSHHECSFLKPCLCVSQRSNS
PKD1 inh – blocks activity of human protein kinase D1 | Q15139 | PKD1 kinase fluorescence polarization assay | inhibition, % (concentration not given with the values) | actives 0.056% (n = 200,000) | AID 797
RBBP9 inhibitor – blocks human serine hydrolase RBBP9. recombinant RBBP9, FP-Rh probe fluorescence polarization. inhibition, % at 7.94 µM. O75884. actives 0.2% (n = 220,000). AID 1515;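 active = inhibition above the campaign mean of all tested compounds plus 3 SD, cut at about 14% in these data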;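 note: plate controls were DMSO wells with RBBP9 for no effect and wells lacking RBBP9 protein for full effect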
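Test system – recombinant human RBBP9 · Input – RBBP9 2.5 µM in dispensing solution, pre-mixing · Medium – Tris buffer pH 8.0, NaCl, Pluronic · Schedule – preincubation 30 min plus labeling 45 min at 25 °C · Measured by – fluorescence polarization · Measure – % inhibition · Controls – DMSO and no-protein wells · Replicates – one well per compound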
eIF4E 4G PPI – inhibitors of eIF4E and eIF4G interaction in translation initiation; inhibition, % at 21.7 µM; P63073+Q04637; TR-FRET eIF4E-eIF4GI(517-606) binding, 2 h; actives 0.37% (n = 220,000); AID 782;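 active = inhibition above about 30%, limit read from the data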;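 note: 0% = full FRET control wells and 100% = background wells lacking eIF4GI fragment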
14-3-3 Bad inh – disrupts binding of bovine 14-3-3 zeta to phospho-Bad peptide; TR-FRET 14-3-3zeta/Dy647-pBad peptide displacement, 1 h; inhibition, % at 21.7 µM; actives 0.71% (n = 220,000);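 active = inhibition above about 70%, limit read from the data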;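 note: 0% = full 14-3-3 plus peptide FRET controls and 100% = background without 14-3-3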
Target sequence (P63103 whole entry, looked up): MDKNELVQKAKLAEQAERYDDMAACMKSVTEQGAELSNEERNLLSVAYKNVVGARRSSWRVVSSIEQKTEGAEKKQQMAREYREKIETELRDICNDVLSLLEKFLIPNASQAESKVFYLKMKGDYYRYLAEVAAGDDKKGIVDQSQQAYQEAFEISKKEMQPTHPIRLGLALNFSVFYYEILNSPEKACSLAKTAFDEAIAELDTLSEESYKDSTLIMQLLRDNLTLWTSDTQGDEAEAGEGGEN
* = called active by the depositor; x = not tested or not shown. Cut-off read from the data, not from the text of the source, unless noted: active = inhibition above about 50%; inactive = the rest.

SMILES	EBV gp42 block	PKD1 inh	RBBP9 inhibitor	eIF4E 4G PPI	14-3-3 Bad inh
COc1cc(CN2CCSCC2)cc(OC)c1OC	-23.6	-10.3	-1.3	-11.1	44.1
COc1ccc(OC)c(NC(=O)CSc2nc3ccccc3c3nc4ccccc4n23)c1	12.8	-0.4	-5.9	20.5	91.7*
CCC(=O)N(CCC(c1ccc(C)cc1)c1ccco1)Cc1ccco1 (stereo unspecified)	-12.0	x	-4.8	12.2	-5.9
CCOC(=O)c1sc(N2N=C(C)C(N=Nc3cccc(C)c3)C2=O)nc1C (stereo unspecified)	23.0	x	-5.0	8.7	97.4*
Cc1ccc(NC2c3ncccc3C(=O)N2Cc2cccs2)cc1 (stereo unspecified)	0.5	2.4	0.8	1.7	77.2*
CCOC(=O)C1CCN(Cc2ccc(O)c(OC)c2)CC1	0.2	-19.8	-5.4	-4.8	83.8*
CC(=O)c1c(C)nc(-c2ccc(Cl)cc2)nc1N	-13.7	-6.1	7.3	14.9	44.8
O=C(Oc1cccc2c(=O)[nH]ccc12)c1ccccc1	-11.0	7.4	0.2	9.1	78.1*
COC(c1ccccc1)c1nnc(CCC(=O)N(C)Cc2cccc(-n3cccn3)c2)o1 (stereo unspecified)	-8.5	-6.5	3.1	0.8	-16.0
CC(=O)Nc1cccc(NC(=S)Nc2ccc(F)c(Cl)c2)c1	0.8	0.8	2.0	92.5*	-5.2
Cc1cccc(N2CC(C(=O)O)CC2=O)c1 (stereo unspecified)	-3.4	-0.7	8.1	0.5	7.9
C/C(=N\Nc1ncc(Cl)cc1Cl)c1ccccn1	38.8	61.4*	-8.8	0.4	9.1
CCOC(=O)c1c(NC(=O)CSc2nnnn2-c2ccc(OC)cc2)sc(C)c1C	-27.4	-3.5	0.4	30.2*	42.0
O=C(c1ccncc1)N(c1ccc2oc3c(c2c1)CCCC3)S(=O)(=O)c1ccc(F)cc1	-7.5	8.3	-9.7	4.1	-1.4
O=C(c1ccco1)N1CCN(Cc2cccc(F)c2)CC1	-15.5	1.8	-4.8	1.0	73.5*
CCCCC1(C)OC(=O)C(=Cc2ccc(N(CC)CC)cc2)C(=O)O1 (stereo unspecified)	74.5*	-11.3	-19.8	-10.7	19.2
COc1ccc(OC)c(/C=N\NC(=O)CSc2nnc(CCCc3ccc(OC)c(C)c3)o2)c1	4.9	11.3	-5.6	2.5	-4.5
O=C1Nc2ccc(Cl)cc2[C@@](C#CC2CC2)(C(F)(F)F)O1	-6.0	x	-3.5	2.6	3.2
CC(=O)Nc1cccc(NC(=O)Nc2ccc(C)c(Cl)c2)c1	1.4	1.7	-16.4	2.2	5.6
O=C(O)C[C@@H]1C(=O)O[C@@H]2C(COC(=O)c3cc(O)c(O)c(O)c3)O[C@@H](OC(=O)c3cc(O)c(O)c(O)c3)[C@@H](OC(=O)c3cc(O)c(O)c4c3[C@H]1[C@H](O)C(=O)O4)[C@H]2OC(=O)c1cc(O)c(O)c(O)c1 (stereo partly specified)	23.9	x	x	38.4*	80.7*
COc1ccc(-n2c(C)cc(/C=C3/SC(=S)N(C)C3=O)c2C)cc1	60.8*	4.5	-8.6	0.3	1.6
CCOC(=O)N1CCN(C(=O)c2cccn3c(=O)c4c5c(sc4nc23)CCCC5)CC1	-2.2	-3.2	-4.0	-5.8	-8.1
COc1ccc(OC)c(NC(=O)COC(=O)c2cc3c(s2)CCC3)c1	15.5	-1.1	-3.5	36.5*	43.2
CC(C)(O)C#Cc1ccc(CN2CCN(C3CCCC3)C(CCO)C2)cc1 (stereo unspecified)	3.0	-5.9	-6.3	-7.4	-8.5
COc1ccc(CC(=O)Nc2nnc(C(C)C)s2)cc1	-5.0	5.7	5.3	46.5*	-11.5
SMILES	EBV gp42 block	PKD1 inh	RBBP9 inhibitor	eIF4E 4G PPI	14-3-3 Bad inh
Cn1c(=O)n(C)c2cc(S(=O)(=O)O)ccc21	-23.6	-2.8	6.8	8.5	73.9*
CC(=O)Nc1ccc(NC2=Nc3ccccc3N3C2=Nc2c(c(C)nn2-c2ccccc2)C3c2ccccc2)cc1 (stereo unspecified)	70.8*	-6.0	-0.5	-29.6	-8.8
CCOc1ccc(-c2nn(-c3ccccc3)cc2/C=C2\SC(=S)N(C3CCS(=O)(=O)C3)C2=O)cc1 (stereo unspecified)	68.8*	-2.3	2.5	1.7	-17.2
O=S(=O)(c1ccccc1)N1CCN(Cc2ccccc2C(F)(F)F)CC1	-1.4	3.5	1.6	-5.5	78.8*
Cc1ccc[n+](-c2[nH]c(=O)sc2/C=N/NC(=O)c2ccccc2[O-])c1	52.9*	6.3	-4.6	0.0	-5.2
O=C(Nc1ccccc1)c1ccc2ccccc2n1	-15.8	-0.2	-13.0	-0.9	79.7*
CCCCc1nc2ccccc2c(NC(=O)CN2CCCC2)c1CCC	-11.6	8.0	4.0	27.6	84.1*
CCCCn1nc2cc(C(=O)NCc3ccc(OC(F)(F)F)cc3)ccc2c1OC	1.1	-8.8	-5.8	7.6	70.8*
Cc1ccc2oc(-c3cccc(N)c3)nc2c1	1.9	-0.5	-2.0	7.8	0.8
Cc1sc(NC(=O)c2cc(-c3ccccc3)nc3ccccc23)c(C(N)=O)c1C	-8.0	-11.3	-10.1	4.9	-17.5
N=C1c2ccccc2CN1c1ccc(N2CCOCC2)c(S(=O)(=O)Nc2ccc(Cl)cc2)c1	-14.2	x	-6.0	10.0	5.8
CCn1c(-c2cc(OC)c(OC)c(OC)c2)n[nH]c1=S	-9.9	2.2	-2.3	0.1	-1.3
COC(=O)/C(=C/Nc1ccccc1)[N+](=O)[O-]	0.5	20.1	-2.9	-1.8	-7.9
O=c1[nH]c2cc3c(cc2cc1CN(Cc1nnnn1CC1CCCO1)C1CCCC1)OCO3 (stereo unspecified)	-3.3	-1.9	-3.5	2.3	56.8
CC(C)N1CC=C2C(C#N)=C(N)C(C#N)(C#N)C(c3ccccc3)C2C1 (stereo unspecified)	72.1*	15.8	-2.1	2.3	6.7
Brc1cccc(CN2CCCCCCC2)c1	5.6	2.9	-2.2	-10.4	58.4
Cn1cnnc1SCC(=O)Nc1sc2c(c1C(N)=O)CCC2	65.4*	-2.1	4.2	18.9	16.0
CCCC(=O)Nc1ccc2oc(-c3ccncc3)nc2c1	-3.7	-4.7	-1.4	-24.0	-2.8
CCCNc1c(F)c(F)c2c(C)c3ccccc3nc2c1F	133.9*	12.9	-3.5	-1.3	-22.0
CCOC(=O)C1CCN(c2nc(C)cc(C)c2C#N)CC1	-0.8	-4.9	0.2	2.0	3.2
CCCN(CCC)CCNC(=O)c1cc2c(=O)n(CC)c3ccccc3c2s1	-20.3	x	3.0	96.7*	9.7
O=C(c1ccccc1)c1ccc2c(c1)OCCCO2	67.7*	x	0.2	3.0	1.1
COc1ccc(N2C(C)=CS/C2=C(/C#N)c2nnc(N3CCOCC3)n2-c2ccccc2)cc1	-6.6	4.8	-2.7	1.1	83.8*
O=C(Nc1cccnc1)c1cccc(-c2cc3ccccc3oc2=O)c1	-28.3	3.3	-1.4	6.7	77.8*
O=C(CNC(=O)c1cccs1)NCCN1CCC(Cc2ccccc2)CC1	-17.9	-4.3	-5.2	-1.2	-0.5
Cc1cc(-c2csc(NC(=O)c3ccc(=O)[nH]c3)n2)c(C)n1Cc1ccco1	48.7	x	3.0	45.8*	44.8
